Displacement and Ki data for 14 molecules are collected here from ChEMBL document CHEMBL1132439, “Selective A(3) adenosine receptor antagonists: water-soluble 3, 5-diacyl-1,2,4-trialkylpyridinium salts and their oxidative generation from dihydropyridine precursors” (J Med Chem, 1999).

Where only a bound is given, the exact number is not on record here.

In assay [1] the target is T1, Adenosine receptor A1 (Rattus norvegicus) (UniProt P25099).
T1 sequence (whole entry): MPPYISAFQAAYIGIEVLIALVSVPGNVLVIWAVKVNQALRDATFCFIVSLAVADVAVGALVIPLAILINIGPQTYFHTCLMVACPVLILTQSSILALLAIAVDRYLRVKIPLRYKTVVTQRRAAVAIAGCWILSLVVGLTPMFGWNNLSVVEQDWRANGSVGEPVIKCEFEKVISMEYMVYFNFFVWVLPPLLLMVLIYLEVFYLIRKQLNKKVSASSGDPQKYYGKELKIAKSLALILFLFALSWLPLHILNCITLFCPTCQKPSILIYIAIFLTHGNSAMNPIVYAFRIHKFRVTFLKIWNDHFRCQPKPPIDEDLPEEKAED
The experiment in a line: Displacement of [3H]R-PIA from Adenosine A1 receptor from rat brain membranes at 10^-4M. The assay is classed as cell membranes. The following applies: Membrane. In a few lines: (§1)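 Rat cerebral cortex membranes prepared with adenosine deaminase 3 units/mL, also present in a 30 min preincubation at 30 °C and during radioligand incubation. Nonspecific binding defined with 10 μM 2-chloroadenosine. Compounds dissolved in DMSO, diluted in buffer (≤1% DMSO). Filtration over GF/B filters.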
(Loss of bound radioactivity is the signal in a displacement assay; it reports binding, not function.)

The next assay deals with Adenosine receptor A2a (Rattus norvegicus, UniProt P30543). The experiment in a line: Displacement of [3H]CGS-21680 from Adenosine A2A receptor of rat striatal membranes. Type of assay: cell membranes, Membrane. In a few lines: (§2)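 Rat striatal membranes prepared with adenosine deaminase 3 units/mL, also present in a 30 min preincubation at 30 °C and during radioligand incubation. Nonspecific binding defined with 20 μM 2-chloroadenosine. Compounds dissolved in DMSO, diluted in buffer (≤1% DMSO). Filtration over GF/B filters. IC50 from at least five competitor concentrations spanning 3 log units, converted to Ki by Cheng-Prusoff; n = 3–6, or % specific binding displaced at 10⁻⁴ M.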

For the next assay, the target named is T2, Adenosine receptor A1 (Rattus norvegicus, UniProt P25099).
T2 sequence (P25099 whole entry): T1 sequence (whole entry)
The experiment in a line: (§3) Displacement of [3H]R-PIA from Adenosine A1 receptor of rat brain membranes. The assay is classed as cell membranes, Membrane. In a few lines: as §1

For assay [2], the target named is Adenosine receptor A2a (Rattus norvegicus) (UniProt P30543). Kind of assay: Displacement of [3H]CGS-21680 from Adenosine A2A receptor of rat striatal membranes at 10^-4M. Type of assay: cell membranes. The conditions noted are these: Membrane. Put shortly: as §2
Assay [3] concerns the target T1, Adenosine receptor A1 (Rattus norvegicus). Described as §3. Type of assay: cell membranes. The following applies: Membrane. Put shortly:
as §1

Chain of Adenosine receptor A2a (Rattus norvegicus) (P30543 whole entry): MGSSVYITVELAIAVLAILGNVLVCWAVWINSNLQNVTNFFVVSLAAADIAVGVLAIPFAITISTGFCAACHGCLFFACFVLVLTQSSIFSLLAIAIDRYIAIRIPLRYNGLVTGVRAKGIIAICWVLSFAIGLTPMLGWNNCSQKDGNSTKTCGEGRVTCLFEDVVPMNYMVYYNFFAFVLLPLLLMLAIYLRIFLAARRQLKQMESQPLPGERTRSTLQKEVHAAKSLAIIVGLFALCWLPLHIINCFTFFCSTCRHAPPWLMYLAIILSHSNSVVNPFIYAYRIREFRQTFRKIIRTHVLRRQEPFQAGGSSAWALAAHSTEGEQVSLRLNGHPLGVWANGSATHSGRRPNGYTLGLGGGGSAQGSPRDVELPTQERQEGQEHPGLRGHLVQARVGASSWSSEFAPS
Chain of Adenosine receptor A2a (P30543 whole entry): as above

In assay [1], `CCCOC(=O)c1c(CCSC(C)=O)c(C(=O)SCC)c(CC)[n+](C)c1-c1ccccc1` yielded a Displacement of 45%. Also, the inhibitory constant (Ki) on Adenosine receptor A2a worked out at 53.2 µM.

For the molecule `CCOC(=O)c1c(CC)c(C(=O)SCC)c(C2CCC2)[n+](C)c1-c1ccccc1`, the Ki on Adenosine receptor A2a was found to be 33.2 µM; on Adenosine receptor A1 it was 88 µM.

Take `CCOC(=O)c1c(CCN2C(=O)c3ccccc3C2=O)c(C(=O)SCC)c(CC)[n+](C)c1-c1ccccc1`: the inhibition constant Ki at Adenosine receptor A2a is 2.15 µM; on Adenosine receptor A1, 1.53 µM.

The molecule `CCCOC(=O)c1c(CC)c(C(=O)SCC)c(CC)[n+](C)c1-c1ccccc1` returned a Displacement in assay [1] of under 10%. For the same molecule, at Adenosine receptor A2a, the Ki is 18.7 µM.

On to `CCCCc1c(C(=O)SCC)c(CC)c(C(=O)OCC)c(-c2ccccc2)[n+]1C`, for which the Ki was determined as 6.02 µM at Adenosine receptor A2a and 14.5 µM on Adenosine receptor A1.

On to `CCCOC(=O)c1c(CCC)c(C(=O)SCCCF)c(CC)[n+](C)c1-c1ccccc1`, for which the Displacement in assay [1] was under 10%. The molecule further registered an inhibition constant (Ki) at Adenosine receptor A2a of 7.37 µM.

For the molecule `CCOC(=O)c1c(CC)c(C(=O)SCC)c(CC)[n+](C)c1-c1ccccc1`, the Ki at Adenosine receptor A2a was determined as 11.6 µM; on Adenosine receptor A1, 31.9 µM.

Regarding `CCOC(=O)c1c(CC)c(C(=O)SCC)c(CC)[n+](CC)c1-c1ccccc1`, the Displacement in assay [2] was 25%.

In assay [1], `CCOC(=O)c1c(CC)c(C(=O)SCC)c(C)[n+](C)c1-c1ccccc1` displayed a Displacement of 22%. Moreover, the affinity at Adenosine receptor A2a, expressed as Ki, was 20.8 µM.

In the case of `CCCOC(=O)c1c(CCC)c(C(=O)SCC)c(CC)[n+](C)c1-c1ccccc1`, the Displacement in assay [1] was under 10%; in assay [2] it was 25%.

In assay [1], `CCSC(=O)c1c(CC)c(C(=O)OCCF)c(-c2ccccc2)[n+](C)c1CC` returned a Displacement of 30%. The same molecule gave a Ki at Adenosine receptor A2a of 56.6 µM.

For `CCOC(=O)c1c(CC)c(C(=O)SCC)c(CC)[n+](C)c1C1CCCC1`, the inhibitory constant (Ki) at Adenosine receptor A2a was 7.72 µM. That is a single-digit micromolar value.

In assay [2], `CCC[n+]1c(CC)c(C(=O)SCC)c(CC)c(C(=O)OCC)c1-c1ccccc1` returned a Displacement of 28%. The same molecule showed a Ki at Adenosine receptor A1 of 76.9 µM.

In turn, `CCCOC(=O)c1c(CCC)c(C(=O)SCC)c(CCOCc2ccccc2)[n+](C)c1-c1ccccc1` showed a Displacement in assay [3] of 21%. The same molecule yielded a Ki on Adenosine receptor A2a of 11.9 µM.

One may read the Ki as a measure of affinity in units of concentration, obtained from inhibition or displacement. Lower therefore signals a stronger hold on the target.
